The nature of series [1]: Chemical stability of the compound. The series is classed as physicochemical.
The test system of series [2] is HT-29. In words: Phototoxicity against human HT29 cells irradiated with 652 nm diode laser at the rate of 50 J/cm'2 at 10 uM after 24 hrs by XTT assay in presence of 10% heat-inactivated fetal calf serum. Format: functional, cell-based. The method in brief:
(§1)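 HT-29 cells seeded at 2 × 10⁴ cells/well. Loaded 24 h with 2 or 10 μM sensitizer (final; from 2 mM DMSO stock kept dark at 4 °C) in phenol-red-free RPMI 1640 plus 10% FCS. Irradiated at room temperature with a 652 nm diode laser, 100 mW/cm², 50 J/cm². Viability read by XTT absorbance.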
Background: Tetrazolium dyes change colour on reduction, which living cells bring about.

The test system of series [3] is HT-29. In words: Cytotoxicity against human HT29 cells under dark condition at 10 uM after 24 hrs by XTT assay in presence of 10% heat-inactivated fetal calf serum. The series is classed as functional, cell-based. A digest of the protocol: (§2)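 HT-29 human colon adenocarcinoma cells seeded at 2 × 10⁴ cells/well. Incubated 24 h with 2 or 10 μM sensitizer (final, diluted from 2 mM DMSO stock) in phenol-red-free RPMI 1640 with 10% FCS. Cells kept without irradiation for dark toxicity. Viability measured by XTT absorbance.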

Series [4] concerns HT-29. Kind of series: Phototoxicity against human HT29 cells irradiated with 652 nm diode laser at the rate of 50 J/cm'2 at 2 uM after 24 hrs by XTT assay in presence of 10% heat-inactivated fetal calf serum. Format: functional, cell-based. The method in brief:
as §1

Series [5] has as its system HT-29. Kind of series: Cytotoxicity against human HT29 cells under dark condition at 2 uM after 24 hrs by XTT assay in presence of 10% heat-inactivated fetal calf serum. Format: functional, cell-based. The method in brief:
as §2

SMILES strings stand for the structures. Calls of active or inactive are those of the source. The rule behind the calls is not given here.

In the case of `Oc1cccc(-c2c3nc(c(-c4cccc(O)c4)c4ccc([nH]4)c(-c4cccc(O)c4)c4nc(c(-c5cccc(O)c5)c5ccc2[nH]5)C(O)(C(F)(F)F)C4(O)C(F)(F)F)C=C3)c1` (stereo not given), the Stability result in series [1] is “Stable”. Also, the result in the series with HT-29 [2] and with HT-29 [4] was Active. For the same molecule, the result in the series on HT-29 [3] and in the series with HT-29 [5] was inactive.
Take `Oc1cccc(-c2c3nc(c(-c4cccc(O)c4)c4ccc([nH]4)c(-c4cccc(O)c4)c4nc(c(-c5cccc(O)c5)c5ccc2[nH]5)C(O)(c2cc(C(F)(F)F)cc(C(F)(F)F)c2)C4(O)c2cc(C(F)(F)F)cc(C(F)(F)F)c2)C=C3)c1` (stereo not given): the Stability entry in series [1] was “Stable”. For the same molecule, in the series on HT-29 [2], the outcome was Active. The outcome in the series on HT-29 [3], with HT-29 [4] and with HT-29 [5] was inactive.
Regarding `CCCCCCC1(O)c2nc(c(-c3cccc(O)c3)c3ccc([nH]3)c(-c3cccc(O)c3)c3nc(c(-c4cccc(O)c4)c4ccc([nH]4)c2-c2cccc(O)c2)C=C3)C1(O)CCCCCC` (stereo not given), the Stability entry in series [1] is given as “Stable”. In addition, the result with HT-29 [2] and in the series on HT-29 [4] was Active. Besides, the result in the series on HT-29 [3] and in the series on HT-29 [5] was inactive.

These data come from ChEMBL document CHEMBL1833946, “Synthesis of β-functionalized temoporfin derivatives for an application in photodynamic therapy” (Bioorg Med Chem Lett, 2011).
